PubChem BioAssay
Results filed as inconclusive are left out.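 How the source made its calls, unless noted: active means cell viability at or below a set limit in both duplicate runs, the limit being the all-compound median minus 4 SD (cut at about 23% in these data, passing the limit was not always enough); inconclusive means no clear call, values can overlap the other calls; inactive means the rest.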

How the values were obtained:
[1] = S. cerevisiae growth inhibition in permissive medium (OD615), pilot counter-assay for S. cerevisiae lifespan shortening project, permissive growth control (AID 705;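 active means growth inhibition above 25% in both replicates, a cutoff set 3 SD above the mean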); details: OD615, 24 h, at 10 µM, hits give high values
How it was run: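 Test system: Saccharomyces cerevisiae strain carrying genetically modified DeaD replicative-lifespan system; buffer or medium: SC raffinose/galactose permissive medium; dosing: one dose 10 µM, DMSO 0.25% final; times: 24 h exposure, 30 °C; measured by: OD at 615 nm; read-out basis: growth inhibition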

[2] = S. cerevisiae growth inhibition in restrictive medium, OD615, pilot screen, restrictive growth control, yeast lifespan reduction project (AID 706;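 active means growth inhibition above a set limit, 3 SD over mean compound inhibition, in both replicates, cut at about 43% in these data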;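 further: modified DeaD lifespan yeast strain shifted to restrictive glucose medium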); details: OD615, 48 h, at 10 µM, hits give high values
How it was run: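 material = engineered S. cerevisiae DeaD strain | buffer or medium = glucose-based CSMM-D restrictive medium | dosing = one concentration, 10 µM final, 0.25% DMSO | schedule = 4 h pre-growth plus 48 h compound exposure, 30 °C | detection = OD615 absorbance reading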

[3] = doxorubicin toxicity protection in MRP-1 cells – H69AR cells, CellTiter-Glo, duplicate, MRP-1 activator project, pilot screen (AID 807;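 active means viability increase at or above a cutoff of the median across tested compounds plus 3 SD, cut at about 8.5% in these data, passing the limit was not always enough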;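 further: compound pretreatment 18-22 h then 72 h combined with doxorubicin; 0% = doxorubicin alone and 100% = vehicle without doxorubicin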); details: H69AR viability with doxorubicin, CellTiter-Glo luminescence; at 10 µM; hits give high values
[4] = viability of HCT116 without oncogenic beta-catenin – human colon tumor cells, pilot screen (AID 823); details: HCT116 beta-catenin knockout viability, CellTiter-Glo, 60 h; at 10 µM; hits give low values;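 further: 0% = wells killed by 20 µM Hyamine and 100% = untreated DMSO cell wells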
[5] = viability of PTEN-null HCT116 cells – cell-based, HCT116 clonal line, CellTiter-Glo, pilot screen (AID 824;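 active means viability at or below 27.92% in each of two runs, the all-compound median minus 4 SD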;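 further: 0% = 20 µM Hyamine control and 100% = vehicle cell control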); details: HCT116 PTEN-deleted viability, 60 h, at 10 µM, hits give low values
[6] = RAM pathway blockade in budding yeast – dse1pr::URA3 reporter, 5-FOA selection, pilot screen (AID 869;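 active means inhibition over a set limit, the all-compound mean plus 3 SD, in both replicate runs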;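 further: 0% = DMSO wells with no growth and 100% = 10 µM 1-NA-PP1 with full growth; RAM network block rescues cells from 5-FOA so hits raise OD615 growth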); details: S. cerevisiae dse1pr::URA3 5-FOA growth, OD615, 2 d; at 10 µM; hits give high values; strain carries analog-sensitive mutant Cbk1 kinase
[7] = RAM signaling pathway blockade in yeast – S. cerevisiae, Pdr1DBD-CYC8 efflux-inhibited sensitized strain, primary screen (AID 1298;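 active means RAM network inhibition above 8.4% in each of two replicates, 3 SD over the compound average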;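 further: 0% = DMSO untreated cells without growth and 100% = 10 µM 1-NA-PP1 full growth; higher means more yeast growth rescued from 5-FOA killing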); details: S. cerevisiae cbk1-as DSE1-URA3 strain, 5-FOA growth OD615, 2 d; at 50 µM; hits give high values

COc1ccc(NC(=O)C(CC(=O)O)Cc2ccccc2)cc1 (stereo unspecified)
inactive: growth inhibition [1] -17% | growth inhibition [2] -9.36% | viability increase [3] -0.09% | viability [4] 102% | viability [5] 97.9% | inhibition [6] 1.62% | RAM network inhibition [7] 5.61%

Cc1cc(C)cc(OCC(O)CN2C(=O)NC(C)(C)C2=O)c1 (stereo unspecified)
inactive: growth inhibition [1] 2.01% | growth inhibition [2] 2.59% | viability increase [3] 0.13% | viability [4] 108% | viability [5] 103% | inhibition [6] -0.255% | RAM network inhibition [7] 2.26%

C=CCn1c(SCc2ccc(F)cc2)nc2c1c(=O)[nH]c(=O)n2C
inactive: growth inhibition [1] -8.99% | growth inhibition [2] -8.69% | viability increase [3] -2.64% | viability [4] 96.9% | viability [5] 89% | inhibition [6] 0.25% | RAM network inhibition [7] 2.71%

C=CCn1c(CSc2nc3ccccc3s2)nnc1SCC(=O)NCc1ccco1
inactive: growth inhibition [1] 1.06% | growth inhibition [2] 30.4% | viability increase [3] -3.87% | viability [4] 96.6% | viability [5] 90.4% | inhibition [6] 0.105% | RAM network inhibition [7] 2.19%

Cc1ccc(C)c(C(=O)COC(=O)c2ccc(Br)o2)c1
inactive: growth inhibition [1] -12.9% | growth inhibition [2] -17.1% | viability increase [3] -0.26% | viability [4] 94.2% | viability [5] 86.2% | inhibition [6] 0.38% | RAM network inhibition [7] 1.4%

C(=N\n1cnnc1)/C1CCCCC1
inactive: growth inhibition [1] -4.95% | growth inhibition [2] -1.24% | viability increase [3] -2.8% | viability [4] 101% | viability [5] 98.4% | inhibition [6] 0.19% | RAM network inhibition [7] 6.93%

CCN(CC)S(=O)(=O)c1ccc(NC2c3ccccc3C(=O)N2Cc2ccc3c(c2)OCO3)cc1 (stereo unspecified)
inactive: growth inhibition [1] 1.96% | growth inhibition [2] -8.94% | viability increase [3] -2.84% | viability [4] 92.9% | viability [5] 93% | inhibition [6] -0.09% | RAM network inhibition [7] 5.92%

O=C(CCCn1c(=O)oc2ccccc21)N1CCc2ccccc2C1
inactive: growth inhibition [1] -8.29% | growth inhibition [2] -14.1% | viability increase [3] -4.06% | viability [4] 94.3% | viability [5] 95.2% | inhibition [6] 1.48% | RAM network inhibition [7] 4.82%

CCOc1ccc(Br)cc1/C=N/O
inactive: growth inhibition [1] -17.4% | growth inhibition [2] -29.9% | viability increase [3] -1.73% | viability [4] 80.3% | viability [5] 87.1% | inhibition [6] 0.11% | RAM network inhibition [7] -0.16%

CC(=O)N=C1SC2CS(=O)(=O)CC2N1c1c(Cl)cccc1Cl (stereo unspecified)
inactive: growth inhibition [1] 5.46% | growth inhibition [2] 3.7% | viability increase [3] -1.41% | viability [4] 99.4% | viability [5] 94.2% | inhibition [6] 0.405% | RAM network inhibition [7] -0.17%

COCCNC(=O)c1cc2c(-c3ccc(Cl)cc3)nn(C)c2s1
inactive: growth inhibition [1] 3.03% | growth inhibition [2] 8.65% | viability increase [3] -6% | viability [4] 64.6% | viability [5] 71% | inhibition [6] 0.32% | RAM network inhibition [7] 10.4%

Cc1ccc(N(C(C)C(=O)O)S(=O)(=O)c2c(C)[nH]c(=O)[nH]c2=O)cc1 (stereo unspecified)
inactive: growth inhibition [1] 1.15% | growth inhibition [2] 11.8% | viability increase [3] -0.92% | viability [4] 102% | viability [5] 94.5% | inhibition [6] 0.555% | RAM network inhibition [7] -0.47%

CCCn1c(-c2ccc(OC)cc2)nc2ccccc21
inactive: growth inhibition [1] -16.6% | growth inhibition [2] -12.9% | viability increase [3] -0.51% | viability [4] 74.4% | viability [5] 71.9% | inhibition [6] 2.18% | RAM network inhibition [7] 7.97%

COC(=O)c1c(C)nc(C)c2c(=O)oc3ccccc3c12
inactive: growth inhibition [1] 3.52% | growth inhibition [2] 15.3% | viability increase [3] 0.64% | viability [4] 102% | viability [5] 104% | inhibition [6] 2.04% | RAM network inhibition [7] 1.99%

COc1ccc(-c2nc(CS(=O)CC(=O)NCc3cccnc3)c(C)o2)cc1OC (stereo unspecified)
inactive: growth inhibition [1] -1.92% | growth inhibition [2] -2.94% | viability increase [3] -2.64% | viability [4] 99.5% | viability [5] 94.8% | inhibition [6] 1.42% | RAM network inhibition [7] 0.68%

Cn1c(CNC(=O)c2ccc(F)cc2)nc2ccccc21
inactive: growth inhibition [1] -0.44% | growth inhibition [2] -5.71% | viability increase [3] -2.48% | viability [4] 99.5% | viability [5] 102% | inhibition [6] 0.325% | RAM network inhibition [7] 3.67%

COc1ccc(Cc2nnc(SC)[nH]c2=O)cc1OC
inactive: growth inhibition [1] 0.615% | growth inhibition [2] -16.6% | viability increase [3] -1.67% | viability [4] 101% | viability [5] 99.4% | inhibition [6] 0.225% | RAM network inhibition [7] 1.41%

CC(C)Cc1cc(C(=O)Nc2ccc(F)cc2F)no1
inactive: growth inhibition [1] -18.9% | growth inhibition [2] -23.4% | viability increase [3] 1.32% | viability [4] 100% | viability [5] 98.6% | inhibition [6] 0.505% | RAM network inhibition [7] 0.21%

NC(=O)c1ccc(N2CCCCC2)c(N2C(=O)CCC2=O)c1
inactive: growth inhibition [1] -4.77% | growth inhibition [2] -17.9% | viability increase [3] -0.03% | viability [4] 102% | viability [5] 94.6% | inhibition [6] 2.69% | RAM network inhibition [7] 2.67%

Cc1onc(-c2ccccc2Cl)c1C(=O)NCc1ccc2c(c1)cc(C)n2C
inactive: growth inhibition [1] -6.07% | growth inhibition [2] -12.7% | viability increase [3] -3.02% | viability [4] 95.5% | viability [5] 84.6% | inhibition [6] 1.93% | RAM network inhibition [7] 5.14%

COc1cccc(C2NC(=O)NC(O)(C(F)(F)F)C2C(=O)c2cccnc2)c1OC (stereo unspecified)
inactive: growth inhibition [1] 2.02% | growth inhibition [2] -2.12% | viability increase [3] 0.64% | viability [4] 109% | viability [5] 98.9% | inhibition [6] 1.14% | RAM network inhibition [7] 0.92%

CC(=O)NCC(=O)OCC(=O)c1ccc(C)c(C)c1
inactive: growth inhibition [1] -7.93% | growth inhibition [2] -2.07% | viability increase [3] -1.39% | viability [4] 88.8% | viability [5] 95.1% | inhibition [6] 0.75% | RAM network inhibition [7] -0.41%

CCCCn1c(CCCNC(=O)CC)nc2ccccc21
inactive: growth inhibition [1] 0.535% | growth inhibition [2] -5.98% | viability increase [3] -4.51% | viability [4] 94.2% | viability [5] 85.8% | inhibition [6] 1.65% | RAM network inhibition [7] 4.06%

O=C(NCCN1CCN(c2ccccc2F)CC1)C1CCCN(S(=O)(=O)c2cnc[nH]2)C1 (stereo unspecified)
inactive: growth inhibition [1] 5.84% | growth inhibition [2] 3.21% | viability increase [3] -1.19% | viability [4] 104% | viability [5] 98% | inhibition [6] 2.38% | RAM network inhibition [7] 0.68%

CCOC(=O)C1CCN(C(=O)CN(c2cccc(OC)c2)S(=O)(=O)c2ccccc2)CC1
inactive: growth inhibition [1] -4.73% | growth inhibition [2] -0.62% | viability increase [3] -3.2% | viability [4] 92.9% | viability [5] 87.2% | inhibition [6] -0.74% | RAM network inhibition [7] 1.79%

O=C(Nc1ccc(Br)cc1F)C1CCN(c2nnc(-n3cccc3)s2)CC1
inactive: growth inhibition [1] 2.32% | growth inhibition [2] -4.69% | viability increase [3] 0.53% | viability [4] 97.8% | viability [5] 99.8% | inhibition [6] 3.21% | RAM network inhibition [7] 0.36%

CCOC(=O)C1CCN(C(=O)CN(c2ccc(OC)c(OC)c2)S(=O)(=O)c2ccccc2)CC1
inactive: growth inhibition [1] -2.99% | growth inhibition [2] -7.61% | viability increase [3] 0.05% | viability [4] 104% | viability [5] 94.6% | inhibition [6] 1.19% | RAM network inhibition [7] 6.25%

CCOC(=O)C1=C(C)NC(=O)NC1c1c(O)ccc2ccccc12 (stereo unspecified)
inactive: growth inhibition [1] -11.6% | growth inhibition [2] -12.7% | viability increase [3] -3.39% | viability [4] 97.6% | viability [5] 95.4% | inhibition [6] 0.77% | RAM network inhibition [7] 2.29%

Nc1nc(NC(=O)c2cccc(S(=O)(=O)N3CCCCCC3)c2)nc(-c2ccccc2)n1
inactive: growth inhibition [1] -1.66% | growth inhibition [2] 6.65% | viability increase [3] -4.04% | viability [4] 74.8% | viability [5] 74.4% | inhibition [6] 3.56% | RAM network inhibition [7] 4.53%

COc1ccc(OC)c(C2CC(=O)N3CN(c4ccccc4)CSC3=C2C#N)c1 (stereo unspecified)
inactive: growth inhibition [1] 0.46% | growth inhibition [2] 26.8% | viability increase [3] -4.09% | viability [4] 96.2% | viability [5] 94.5% | inhibition [6] 1.09% | RAM network inhibition [7] 0.06%

Cn1nc(-c2ccc(Cl)cc2)c2cc(C(=O)N3CCN(c4ccccc4)CC3)sc21
inactive: growth inhibition [1] -0.325% | growth inhibition [2] -3.28% | viability increase [3] -5.26% | viability [4] 71.2% | viability [5] 72.2% | inhibition [6] 3.44% | RAM network inhibition [7] 5.19%

O=C(Cn1cc2c(n1)CCCC2)NCc1cccnc1
inactive: growth inhibition [1] -1.72% | growth inhibition [2] -0.58% | viability increase [3] -0.86% | viability [4] 102% | viability [5] 101% | inhibition [6] 3.13% | RAM network inhibition [7] 3.68%

Nc1ccc(Nc2ccccc2)c(Cl)c1
inactive: growth inhibition [1] -1.62% | growth inhibition [2] 19% | viability increase [3] -7.58% | viability [4] 94.7% | viability [5] 97.8% | inhibition [6] 2.79% | RAM network inhibition [7] 4.55%
